Source: paper PMC3873039 (Anti-Cancer Agents in Medicinal Chemistry, 2013)

Key:
KG1a [1] = assay: Cell cycle analysis, propidium iodide flow cytometry; assay type: cell-based, human; settings: IC50 dose, 24 h; for Percentage of cells in G0/G1 phase of cell cycle (significant accumulation): vehicle control G0/G1 = 44.6%
In short: (§1)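 Seeded at 0.5 x 10^6 cells per well in 12-well plates and treated 24 h at the IC50 concentration of each test compound from CellTiter-Glo. Cells were pelleted (400 g, 5 min), PBS-washed and fixed in 80% ethanol overnight at -20 °C. Staining used 50 µg/mL PI plus RNase overnight at 4 °C.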

all leukemia cell lines [2] = assay: CellTiter-Glo assay, summary over the leukemia panel; assay type: cell-based, human; settings: for IC50: Homo sapiens, 24 h, read-out: IC50 values (range over leukemia cell lines)
In short: (§2)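 Cells plated at 2.5 x 10^3 per well in complete RPMI 1640 (10% FBS, 37 °C, 5% CO2). Test compounds dissolved in ethanol and dosed at 2–500 µM for 24 h; vehicle control was 0.1% (v/v) ethanol. Viability was read as ATP luminescence, normalised to vehicle (100%). IC50 was taken from linear regression of each curve. Triplicates, three independent experiments.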

JURKAT [3] = assay: Cell cycle analysis, propidium iodide flow cytometry; assay type: cell-based, human; settings: IC50 dose, 24 h, p<0.05
In short: as §1

HL60 [4] = assay: as above; assay type: cell-based, human; settings: HL60, IC50 dose, 24 h; for Percentage of cells in S phase of cell cycle (significant accumulation): vehicle control S = 33.6%; for Percentage of cells in G0/G1 phase of cell cycle (significant accumulation): vehicle control G0/G1 = 56.8%
In short: as §1

U937 [5] = assay: NucView caspase 3 activity assay by flow cytometry; assay type: cell-based, human; settings: for EC50: Homo sapiens, U-937, 24 h, read-out: AP50 (50% induction of apoptosis), Caspase 3 activity assay (C3); for The lowest dose of polyphenols at which there was a significant induction of apoptosis compared to the vehicle control: U937, caspase 3 activity, 24 h, p<0.05
In short: (§3)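 Seeded at 0.5 x 10⁶ cells/well and treated 24 h, with series of 0–50 or 0–250 µM depending on compound. Normalized to vehicle (0% apoptosis). Mean ± STD, three independent experiments in triplicate. One-way ANOVA/Tukey, p<0.05. AP50 = concentration giving 50% apoptotic cells.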

KG1a [6] = assay: Hoechst 33342 nuclear morphological analysis of apoptosis; assay type: cell-based; settings: Homo sapiens, KG-1a, 24 h, read-out: AP50 (50% induction of apoptosis), Hoechst 33342 staining (Hoe)
In short: (§4)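 Seeded at 0.5 x 10⁶ cells/well in 12-well plates and treated 24 h. Cells were pelleted (400 g, 5 min, 4 °C), washed in PBS, fixed in 4% paraformaldehyde, cytospun, air-dried, then stained with 10 μg/ml Hoechst 33342 for 10 min in the dark. Fluorescence microscopy: 200 cells counted, scored by condensed/intense nuclei, shrinkage, blebbing and apoptotic bodies. % apoptotic nuclei calculated. AP50 = concentration giving 50% apoptotic cells.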

U937 [7] = assay: Cell cycle analysis, propidium iodide flow cytometry; assay type: cell-based, human; settings: U937, IC50 dose, 24 h; for Percentage of cells in G0/G1 phase of cell cycle (significant accumulation): vehicle control G0/G1 = 44.03%
In short: as §1

THP-1 = assay: Hoechst 33342 nuclear morphological analysis of apoptosis; assay type: cell-based; settings: Homo sapiens, THP-1, 24 h, read-out: AP50 (50% induction of apoptosis), Hoechst 33342 staining (Hoe)
In short: as §4

JURKAT [8] = assay: NucView caspase 3 activity assay by flow cytometry; assay type: cell-based, human; settings: 24 h; for EC50: Homo sapiens, Jurkat, read-out: AP50 (50% induction of apoptosis), Caspase 3 activity assay (C3); for The lowest dose of polyphenols at which there was a significant induction of apoptosis compared to the vehicle control: JURKAT, caspase 3 activity, p<0.05
In short: as §3

MOLT-3 [9] = assay: Hoechst 33342 nuclear morphological analysis of apoptosis; assay type: cell-based; settings: Homo sapiens, MOLT-3, 24 h, read-out: AP50 (50% induction of apoptosis), Hoechst 33342 staining (Hoe)
In short: as §4

CCRF-CEM = assay: CellTiter-Glo luminescent cell viability assay; assay type: cell-based, human; settings: 24 h, doses 0, 2, 10, 50, 250, 500 µM, p<0.05
In short: (§5)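 Cells grown in RPMI 1640 with 10% FBS, 1.5 mM L-glutamine and penicillin/streptomycin at 37 °C, 5% CO2. Seeded at 2.5 x 10³ cells/well and exposed 24 h to ethanol-dissolved test compound (0, 2, 10, 50, 250, 500 µM) with 0.1% ethanol vehicle. ATP luminescence normalized to vehicle (100%). IC50 taken from linear regression. Lowest significant dose set by one-way ANOVA/Tukey, p<0.05. Triplicates, three independent experiments.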

MOLT-3 [10] = assay: Cell cycle analysis, propidium iodide flow cytometry; assay type: cell-based, human; settings: MOLT-3, IC50 dose, 24 h; for Percentage of cells in G0/G1 phase of cell cycle (significant accumulation): vehicle control G0/G1 = 64.5%
In short: as §1

JURKAT [11] = assay: Hoechst 33342 nuclear morphological analysis of apoptosis; assay type: cell-based; settings: Homo sapiens, 24 h, read-out: AP50 (50% induction of apoptosis), Hoechst 33342 staining (Hoe)
In short: as §4

HL60 [12] = assay: as above; assay type: cell-based; settings: Homo sapiens, HL-60, 24 h, read-out: AP50 (50% induction of apoptosis), Hoechst 33342 staining (Hoe)
In short: as §4

HL60 [13] = assay: CellTiter-Glo luminescent cell viability assay; assay type: cell-based, human; settings: HL60, 24 h, doses 0, 2, 10, 50, 250, 500 µM, p<0.05
In short: as §5

myeloid cell lines = assay: CellTiter-Glo assay, summary over myeloid lines; assay type: cell-based; settings: Homo sapiens, 24 h, read-out: IC50 (range in myeloid cell lines)
In short: as §2

leukemia cell lines = assay: Cell cycle analysis, summary over the leukemia panel; assay type: cell-based, human; settings: IC50 dose, 24 h, 8 leukemia cell lines
In short: as §1

lymphoid cell lines [14] = assay: CellTiter-Glo assay, summary over lymphoid lines; assay type: cell-based; settings: Homo sapiens, 24 h, read-out: IC50 (range in lymphoid cell lines)
In short: as §2

all leukemia cell lines [15] = assay: Apoptosis; assay type: cell-based, human; settings: for EC50: Homo sapiens, 24 h, read-out: AP50 values (range over leukemia cell lines)
[16] = cited from earlier work
lymphoid cell lines [17] = assay: Apoptosis; assay type: cell-based; settings: Homo sapiens, read-out: AP50 values in three lymphoid cell lines
[18] = system: lung (A549) and leukemia (HL-60) cell lines; settings: 24 h; cited from earlier work

Structure (SMILES)	IC50 (all leukemia cell lines [2]) [µM]	EC50 (U937 [5]) [µM]	EC50 (KG1a [6]) [µM]	EC50 (THP-1) [µM]	EC50 (JURKAT [8]) [µM]	EC50 (MOLT-3 [9]) [µM]	EC50 (JURKAT [11]) [µM]	EC50 (HL60 [12]) [µM]	Percentage of cells in G0/G1 phase of cell cycle (significant accumulation) (KG1a [1])	Phase of cell cycle accumulation (JURKAT [3])	Percentage of cells in S phase of cell cycle (significant accumulation) (HL60 [4])	The lowest dose of polyphenols at which there was a significant induction of apoptosis compared to the vehicle control (U937 [5]) [µM]	Percentage of cells in G0/G1 phase of cell cycle (significant accumulation) (U937 [7])	The lowest dose of polyphenols at which there was a significant induction of apoptosis compared to the vehicle control (JURKAT [8]) [µM]	The lowest dose of polyphenols at which there was a significant inhibition of cell proliferation compared to the vehicle control (CCRF-CEM) [µM]	Percentage of cells in G0/G1 phase of cell cycle (significant accumulation) (MOLT-3 [10])	The lowest dose of polyphenols at which there was a significant inhibition of cell proliferation compared to the vehicle control (HL60 [13]) [µM]	IC50 (myeloid cell lines) [µM]	Phase of cell cycle accumulation over the leukemia cell lines (leukemia cell lines)	Percentage of cells in G0/G1 phase of cell cycle (significant accumulation) (HL60 [4])	also measured
O=c1cc(-c2ccccc2)oc2cc(O)cc(O)c12 [Chrysin]	–	150	> 500	> 500	40	38	30	75	G0/G1 =50%	G0/G1 phase	S =45.5%	50	G0/G1 =70%	50	50	G0/G1 =69.3%	50	335 to 500	G0/G1 phase in 7 out of the 8 leukemia cell lines	–	IC50 (lymphoid cell lines [14]): 128 to 217 µM
O=c1c(O)c(-c2ccc(O)c(O)c2)oc2cc(O)cc(O)c12 [Quercetin]	8 to 33	50	125	> 500	19	50	25	50	G0/G1=52%	S-phase	–	2	–	2	2	–	2	33 to 155	–	G0/G1 =66.2%	Potency relative to apigenin and chrysin (all leukemia cell lines [2]; times more potent than apigenin and chrysin): 5-10 times; Percentage of cells in G2/M phase of cell cycle (significant accumulation) (U937 [7]; vehicle control G2/M = 19.1%): G2/M =25%; Percentage of cells in G2/M phase of cell cycle (significant accumulation) (MOLT-3 [10]; vehicle control G2/M = 7.5%): G2/M =19%; EC50 (all leukemia cell lines [15]): 19 to 50 µM; IC50 (lymphoid cell lines [14]): 8 to 20 µM; plasma concentration ([16]; 50-100 mg dose): 750 to 1500 nM; plasma half-life [16]: 11 to 28 h
C(=C\c1ccccc1)/c1ccccc1 [Trans-Stilbene, Trans-stilbene]	109 to 500	200	360	> 500	250	400	310	50	–	S-phase	S =41.9%	50	G0/G1 =62%	50	50	G0/G1 = 69%	50	–	–	–	Percentage of cells in G2/M phase of cell cycle (significant accumulation) (KG1a [1]; vehicle control G2/M = 18.7%): G2/M =23.7%; EC50 (lymphoid cell lines [17]): 40 to 460 µM; IC50 [18]: 6.25 µM

Now from value to compound, other results behind:

IC50 (all leukemia cell lines [2]) [µM]	EC50 (U937 [5]) [µM]	EC50 (KG1a [6]) [µM]	EC50 (THP-1) [µM]	EC50 (JURKAT [8]) [µM]	EC50 (MOLT-3 [9]) [µM]	EC50 (JURKAT [11]) [µM]	EC50 (HL60 [12]) [µM]	Structure (SMILES)	Percentage of cells in G0/G1 phase of cell cycle (significant accumulation) (KG1a [1])	Phase of cell cycle accumulation (JURKAT [3])	Percentage of cells in S phase of cell cycle (significant accumulation) (HL60 [4])	The lowest dose of polyphenols at which there was a significant induction of apoptosis compared to the vehicle control (U937 [5]) [µM]	Percentage of cells in G0/G1 phase of cell cycle (significant accumulation) (U937 [7])	The lowest dose of polyphenols at which there was a significant induction of apoptosis compared to the vehicle control (JURKAT [8]) [µM]	The lowest dose of polyphenols at which there was a significant inhibition of cell proliferation compared to the vehicle control (CCRF-CEM) [µM]	Percentage of cells in G0/G1 phase of cell cycle (significant accumulation) (MOLT-3 [10])	The lowest dose of polyphenols at which there was a significant inhibition of cell proliferation compared to the vehicle control (HL60 [13]) [µM]	IC50 (myeloid cell lines) [µM]	Phase of cell cycle accumulation over the leukemia cell lines (leukemia cell lines)	Percentage of cells in G0/G1 phase of cell cycle (significant accumulation) (HL60 [4])	also measured
180 to 450	50	360	283	50	150	130	190	O=C1c2cccc(O)c2C(=O)c2c(O)cc(CO)cc21 [Aloe - Emodin, Aloe-emodin]	G0/G1 =50%	S-phase	S =35%	50	G0/G1 =53%	50	50	G0/G1 = 68%	50	–	–	–	–
5 to 22	4	> 500	10	2	9	9	6	Cc1cc(O)c2c(c1)C(=O)c1cc(O)cc(O)c1C2=O [Emodin]	G0/G1 =52.9%	G0/G1 phase	–	2	G0/G1 =60%	2	2	G0/G1 =70%	2	–	G0/G1 phase in all leukemia cell lines	G0/G1 =67.7%	EC50 (all leukemia cell lines [15]): 2 to 27 µM; Number of leukemia cell lines in which 50% apoptosis was induced (all leukemia cell lines [15]; Jurkat, MOLT3, HL-60, THP-1 and U937): 5 of the 8
–	60	> 500	60	> 250	265	> 500	> 500	O=C(O)c1cc(O)c2c(c1)C(=O)c1cccc(O)c1C2=O [Rhein]	G0/G1 =49%	S-phase	–	50	G0/G1 =55%	50	50	G0/G1=72%	50	–	–	G0/G1=65%	–
